Five compounds from publication PMC7003535 (Environmental science & technology, 2020) can be followed below.

For data set [1], the system named is COS-7 cells. Kind of data set: Cytotoxicity in COS-7 cells. The following applies: for TCDD the effect is at the highest concentration. In kind it is cell-based, simian.
Data set [2] deals with T1, gmAhr1a (Gadus morhua, UniProt A0A6H1Z2L5).
T1 sequence (A0A6H1Z2L5 1-957): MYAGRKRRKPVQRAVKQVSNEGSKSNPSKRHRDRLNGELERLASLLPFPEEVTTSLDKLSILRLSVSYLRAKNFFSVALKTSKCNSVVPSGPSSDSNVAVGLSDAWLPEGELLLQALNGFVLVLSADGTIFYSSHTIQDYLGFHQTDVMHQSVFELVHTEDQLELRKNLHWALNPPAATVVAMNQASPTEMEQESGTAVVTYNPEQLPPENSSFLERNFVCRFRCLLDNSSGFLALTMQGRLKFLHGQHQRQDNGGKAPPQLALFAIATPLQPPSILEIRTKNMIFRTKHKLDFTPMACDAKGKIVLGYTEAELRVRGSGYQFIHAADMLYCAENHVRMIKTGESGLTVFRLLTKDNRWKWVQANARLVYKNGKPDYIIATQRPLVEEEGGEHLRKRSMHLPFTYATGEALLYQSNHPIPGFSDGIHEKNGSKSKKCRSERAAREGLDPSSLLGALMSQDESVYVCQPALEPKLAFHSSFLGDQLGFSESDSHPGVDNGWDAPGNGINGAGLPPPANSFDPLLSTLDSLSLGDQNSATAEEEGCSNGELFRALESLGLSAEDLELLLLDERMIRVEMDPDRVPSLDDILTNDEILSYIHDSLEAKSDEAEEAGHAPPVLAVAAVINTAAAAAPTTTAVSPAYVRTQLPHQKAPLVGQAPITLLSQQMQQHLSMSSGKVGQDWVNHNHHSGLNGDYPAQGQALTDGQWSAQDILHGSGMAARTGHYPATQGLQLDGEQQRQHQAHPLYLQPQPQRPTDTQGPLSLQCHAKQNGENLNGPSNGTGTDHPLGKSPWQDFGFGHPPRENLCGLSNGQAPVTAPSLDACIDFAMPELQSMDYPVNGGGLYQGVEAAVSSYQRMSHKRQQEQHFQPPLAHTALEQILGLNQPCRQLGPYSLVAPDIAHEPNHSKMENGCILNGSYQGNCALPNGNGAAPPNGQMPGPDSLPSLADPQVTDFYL
Briefly: XRE luciferase reporter gene assay in COS-7 cells, gmAhr1a with gmArnt1. In kind it is cell-based, Atlantic cod (Gadus morhua). The following applies: for Activation of transcription of XRE-controlled luciferase reporter gene: increasing concentrations; for Shape of concentration-response: at higher concentrations. Background: Reporter assays use an easily measured gene product as a stand-in for the process of interest.

The test system of data set [3] is cyp1a. Briefly: Ex vivo precision-cut liver slices, cyp1a mRNA expression by qPCR. In kind it is cell-based, Atlantic cod (Gadus morhua). The note with it: cod liver slices ex vivo, 1 nM was the lowest concentration used. (In qPCR the cycle at which signal appears reflects the starting amount.)
Data set [4] addresses T2, gmAhr2a (Gadus morhua, UniProt A0A6H1Z3G8).
T2 sequence (A0A6H1Z3G8 1-1127): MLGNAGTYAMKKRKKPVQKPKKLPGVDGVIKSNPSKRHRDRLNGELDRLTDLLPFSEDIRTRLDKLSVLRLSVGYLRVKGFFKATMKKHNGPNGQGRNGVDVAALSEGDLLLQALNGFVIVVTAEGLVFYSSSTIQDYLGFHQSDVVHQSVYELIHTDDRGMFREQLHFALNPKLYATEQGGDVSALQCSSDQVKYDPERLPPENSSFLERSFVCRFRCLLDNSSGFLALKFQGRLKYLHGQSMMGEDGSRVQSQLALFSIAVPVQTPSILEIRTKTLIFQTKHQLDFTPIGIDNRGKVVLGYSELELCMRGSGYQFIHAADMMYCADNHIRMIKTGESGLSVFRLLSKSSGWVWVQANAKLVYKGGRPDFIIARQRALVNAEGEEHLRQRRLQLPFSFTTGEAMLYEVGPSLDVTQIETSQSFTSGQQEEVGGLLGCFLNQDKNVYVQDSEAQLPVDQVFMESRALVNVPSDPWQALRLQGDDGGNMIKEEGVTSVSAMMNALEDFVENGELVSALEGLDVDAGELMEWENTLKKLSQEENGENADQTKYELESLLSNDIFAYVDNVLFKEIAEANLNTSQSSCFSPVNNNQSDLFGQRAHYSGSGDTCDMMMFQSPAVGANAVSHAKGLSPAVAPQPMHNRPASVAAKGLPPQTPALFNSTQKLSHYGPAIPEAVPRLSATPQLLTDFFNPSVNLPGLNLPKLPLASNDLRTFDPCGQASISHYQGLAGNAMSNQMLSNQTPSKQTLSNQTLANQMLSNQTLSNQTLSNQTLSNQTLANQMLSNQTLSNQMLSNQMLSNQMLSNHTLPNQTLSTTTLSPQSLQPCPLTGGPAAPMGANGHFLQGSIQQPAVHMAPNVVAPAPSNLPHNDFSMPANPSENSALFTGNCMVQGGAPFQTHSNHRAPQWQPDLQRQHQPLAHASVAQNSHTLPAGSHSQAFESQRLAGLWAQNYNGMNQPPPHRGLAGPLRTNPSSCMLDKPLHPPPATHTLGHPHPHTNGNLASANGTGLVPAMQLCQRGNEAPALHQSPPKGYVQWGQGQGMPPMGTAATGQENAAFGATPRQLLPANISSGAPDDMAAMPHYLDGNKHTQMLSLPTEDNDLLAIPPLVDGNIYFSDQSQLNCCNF
Kind of data set: XRE luciferase reporter gene assay in COS-7 cells, gmAhr2a with gmArnt1. In kind it is cell-based, Atlantic cod (Gadus morhua). The note with it: for Activation of transcription of XRE-controlled luciferase reporter gene: increasing concentrations.

For data set [5], the system named is gmahr1a and gmahr2a. Kind of data set: Ex vivo precision-cut liver slices, gmahr1a and gmahr2a mRNA expression. In kind it is cell-based, Atlantic cod (Gadus morhua). The following applies: cod liver slices ex vivo, increasing concentrations.
Data set [6] has as its system fhAhr2a. Kind of data set: Velocity sedimentation radioligand binding to in vitro expressed fhAhr2a. Also noted: species or system Fundulus heteroclitus. The following applies: single concentration, qualitative.
The target of data set [7] is T2, gmAhr2a. Kind of data set: Velocity sedimentation radioligand binding to in vitro expressed gmAhr2a. The arrangement: species or system Atlantic cod (Gadus morhua). The note with it: [3H]BNF 10 nM, single concentration, qualitative.
Data set [8] deals with T1, gmAhr1a. Briefly: Velocity sedimentation radioligand binding to in vitro expressed gmAhr1a. The note with it: single concentration, qualitative. Also noted: species or system Atlantic cod (Gadus morhua).
The subject of data set [9] is precision-cut liver slices. Kind of data set: Viability of precision-cut liver slices. The note with it: 100 nM. In kind it is cell-based, Atlantic cod (Gadus morhua). The method in brief: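 Precision-cut liver slices from juvenile Atlantic cod of both sexes (about 1.5–2 years old; tank-held in natural seawater at 9 °C, 12:12 h light/dark). Slices were exposed to Ahr agonist test compounds in 0.01% DMSO, with n=5–7 per compound. Viability was read by MTT reduction and cytotoxicity by LDH release.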

Take `O=Cc1c2[nH]c3ccccc3c2cc2[nH]c3ccccc3c12` [FICZ, 6-formylindolo[3,2-b]carbazole]: the Cell viability result in data set [1] is recorded as “no significant alterations in cell viabilities”. The “Activation of transcription of XRE-controlled luciferase reporter gene” value (from here on “Activation”) in data set [2] (COS-7 cells, gmAhr1a) is listed as “activated”; in [4] (COS-7 cells, gmAhr2a), “activated”. The “EC50 (in words)” value in data set [2] (COS-7 cells, gmAhr1a, luciferase reporter) was “picomolar range”; in data set [4] (COS-7 cells, gmAhr2a, luciferase reporter), “picomolar range”. The Shape of concentration-response result in [2] (gmAhr1a) is “bi-phasic concentration-response”. Further, the “Concentration at which cyp1a expression was induced” value in [3] worked out at 1 nM.
For the compound `c1ccc2c(c1)cc1ccc3cccc4ccc2c1c34` [B[a]P], the “Activation” value in [2] (COS-7 cells, gmAhr1a) is recorded as “activated”; in data set [4] (COS-7 cells, gmAhr2a) it was “activated”. The “Alterations in the expression of gmahr1a and gmahr2a” value in data set [5] was “no significant differences in transcript levels”.
On to `O=c1cc(-c2ccccc2)oc2ccc3ccccc3c12` [BNF, β-naphthoflavone], for which the Cell viability entry in data set [1] is given as “no significant alterations in cell viabilities”. Moreover, the “Activation” value was “activated” in data set [2] (COS-7 cells, gmAhr1a) and “activated” in data set [4] (COS-7 cells, gmAhr2a). The Shape of concentration-response result in data set [2] (gmAhr1a) is on record as “tendencies to a biphasic concentration-response”. Besides, the “Specific binding of [3H]BNF” value in data set [6] ([3H]BNF 10 nM) is reported as “only weak or no specific binding”; in data set [7], “only weak or no specific binding”; in [8] ([3H]BNF 10 nM), “highest amount of specific binding”.
Usually EC50 stands for the concentration that produces a half-maximal response. Low readings indicate an effect from little substance, high ones a need for much substance. For `Clc1cc2c(cc1Cl)Oc1cc(Cl)c(Cl)cc1O2` [TCDD, 2,3,7,8-Tetrachlorodibenzo-p-dioxin], the Cell viability entry in data set [1] is “slight reduction in cell viability”. In addition, the EC50 is approximately 1 nM in [2] and approximately 10 nM in data set [4]. Besides, the “Activation” value is “activated” in [2] (COS-7 cells, gmAhr1a) and “activated” in data set [4] (COS-7 cells, gmAhr2a). In addition, the Emax result in data set [2] (gmAhr1a compared with gmAhr2a) was “very similar”. Further, the “Specific binding of [3H]TCDD” value in data set [6] ([3H]TCDD 2 nM) and in [8] ([3H]TCDD 2 nM) was “Specific binding of [^3H]TCDD was observed” throughout. Moreover, in data set [3], the “Concentration at which cyp1a expression was induced” value is 1 nM. Besides, in [5], the “Alterations in the expression of gmahr1a and gmahr2a” value was “no significant differences in transcript levels”. Further, in data set [9], the “Viability of liver slices” value is recorded as “reduced viability”.
In the case of `Clc1ccc(-c2cc(Cl)c(Cl)c(Cl)c2)cc1Cl` [PCB126, 3,3′,4,4′,5-pentachlorobiphenyl], the “Activation” value in data set [2] (COS-7 cells, gmAhr1a) is reported as “activated”; in [4] (COS-7 cells, gmAhr2a) it was “activated”.
